# Most compounds without a hit are left out; they make up all but 2.3% or so of the library.
# GPR7 antag = GPR7 receptor antagonists, primary screen, cell-based, fluorescence, single concentration | Neuropeptides B/W receptor type 1 (Homo sapiens), P48145 | GPR7-expressing cells, fluorescence antagonist assay | inhibition, % at 4.4 µM | 1.1% of 290,000 active | AID 1861, 2009; in the data active = inhibition above about 16%, passing the limit was not always enough;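 also: cells stimulated with the agonist NPW; 0% = agonist with vehicle and 100% = vehicle without agonist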
# pCIP destab = p/CIP-EGFP fusion destabilizers, primary screen, fluorescence, F442A cells | Q05BA5 | 16 h | decrease of EGFP signal, % at 10 µM | 0.01% of 290,000 active | AID 1984, 2009;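 active = EGFP signal decrease of at least 30% at 10 µM or well 3 SD below plate mean, unless failing retest; inactive = the rest, including hits failing retest or dose response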
# CHT PAM = CHT positive allosteric modulators, primary screen, cell-based, membrane potential dye, choline EC20 | High affinity choline transporter 1 (Homo sapiens), Q9GZV3 | CHT-expressing cells; active compounds read high; LV-AA mutant CHT in HEK293 cells | B-score at 10 µM | 0.49% of 310,000 active | AID 488977, 2010;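 active = initial fluorescence not abnormally high and integrated response B-score, plate-corrected, over 3 SD above library mean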
# CHT block = inhibitors of human choline transporter CHT; 0.86% of 310,000 active; CHT-expressing cells, membrane potential dye, choline response; active compounds read low; B-score at 10 µM; High affinity choline transporter 1 (Homo sapiens), Q9GZV3;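 active = B-score over 3 SD under the library average, and starting fluorescence ratio not unusually high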;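 also: choline stimulus applied at its EC90 after an EC20 pre-addition; B-score computed on integrated fluorescence ratio after choline addition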
# T cell modulator = modulators of CD8 T cell-vesicle binding, primary screen, mouse 2C CD8+ T cells, flow cytometry | response (vesicle binding), % at 7 µM | 2C CD8+ T cell-vesicle binding; active compounds read low | AID 2052, 2009 | 0.068% of 330,000 active;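 active = response, share of CD8 T cells binding vesicles, and their 90th percentile fluorescence all below set limits, cut at about 80% in these data, passing the limit was not always enough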;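 also: values below 100% mean blocked vesicle binding to the CD8+ T cells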
#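 Read-out – percent CD8+ FL2 mean versus row control · System – murine 2C transgenic CD8+ T lymphocytes · Times – 1.5 h cell–vesicle binding at 37 °C, then 20 min icy labelling · Control set – naked vesicles low, QL9 vesicles with vehicle high · Detection – cytometric PE anti-B7-1 and Alexa647 anti-CD8 signals after 1% paraformaldehyde fixation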
# Pemphigus Ab inh = inhibitors of pemphigus antibody binding to DSG3, primary screen, biochemical, bead-based, flow cytometry, scFv-GFP; 0.48% of 310,000 active; DSG3-coupled beads, scFv-anti-DSG3-GFP binding; active compounds read low; binding (percent of control), % at 10 µM;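 active = binding more than 3 SD below its plate's average and above zero; inconclusive = below that plate limit but binding exactly zero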;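 also: hits lower antibody fragment binding to DSG3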
# * hit, by the source's call; i = inactive; ? = inconclusive; / = not tested or not shown.
SMILES,GPR7 antag,pCIP destab,CHT PAM,CHT block,T cell modulator,Pemphigus Ab inh
COc1ccc(NC(=S)N/N=C2/CCCc3c(C)cc(C)cc32)cc1,-2,0,i,i,186,-6.5*
CCCCn1c(NC(=O)c2ccco2)c(S(=O)(=O)c2ccc(C)cc2)c2nc3ccccc3nc21,-7,-13,/,/,/,96
CC(C)(C)NC(=O)COC(=O)c1ccc(O)cc1,16*,5,i,i,886,102
COc1cccc(C(=O)NCc2ccc3c(c2)cc(C)n3C)c1,-6,-13,i,i,330,82*
Cn1c(=O)c2c(ncn2CC(=O)NC[C@H]2O[C@@H](n3cnc4c(N)ncnc43)[C@H](O)[C@@H]2O)n(C)c1=O,/,/,/,/,/,107
O=C(NCc1cccs1)Nc1cccc(Cl)c1,0,/,i,i,148,9.4*
CC1CC2(C)Oc3ccccc3CC2C(C)C1CNCCCN(C)C (centres undefined),44*,2,i,i,296,103
CN(CCOC(=O)c1ccc2c(c1)OCCO2)Cc1ccccc1,20*,7,i,i,107,98
O=C(NC(=S)Nc1cccc([N+](=O)[O-])c1)C1CCCC1,20*,3,i,i,332,/
NNc1ccc([N+](=O)[O-])c2[nH][nH]c(=O)c12,/,/,/,/,/,83*
CCCCOC(=O)c1ccc(NC(C)=O)cc1,-1,0,i,i,274,/
C[C@H](CO)N1C[C@H](C)[C@@H](CN(C)C)Oc2c(NS(=O)(=O)c3ccccc3)cccc2C1=O,/,/,/,/,0.0*,101
CCOC(=O)c1ccc(-c2nnc(-c3ccc(Cl)cc3Cl)o2)cc1,-5,0,i,i,382,93*
CN(C)CCSc1nc(O)c(-c2ccccc2)c(=O)n1-c1ccccc1,18,-9,i,i,87,114
Cc1cc(=O)oc2cc(OCC(=O)OCC(=O)Nc3ccccc3Br)ccc12,-3,1,i,i,187,71*
O=C(Cc1ccc2c(c1)OCCO2)Nc1cc(Cl)ccc1N1CCOCC1,/,/,/,/,/,90
CC(=O)N1CCc2c(sc(NC(=O)c3ccc(S(=O)(=O)N(C)CC4CCCO4)cc3)c2C(N)=O)C1 (centres undefined),/,/,/,/,/,97
COc1ccc(C2CC(O)(c3ccccc3)Oc3cc(OC)c(OC)c(OC)c32)cc1 (centres undefined),/,-16,i,i,207,109
CCC(=O)N(CCC(c1ccco1)c1ccccc1OC)Cc1cccs1 (centres undefined),19*,3,i,i,187,84
CCOC(=O)N1CCC2(CC1)NC(=O)c1ccccc1N2,/,/,/,/,/,102
N#C/C(=C\c1ccc(N2CCOCC2)cc1)c1ccccc1,-4,-1,i,i,204,-133*
O=C(COc1cccnc1[N+](=O)[O-])Nc1cc(S(=O)(=O)N2CCCCC2)ccc1Cl,-15,2,i,i,590,85*
COc1ccc(C(=O)Oc2ccc(/C=N/NC(=O)c3ccccc3OC)cc2[N+](=O)[O-])cc1,-9,-2,i,i,386,-5.1*
CCOC(=O)c1c(C)nc2sc(C(=O)Nc3ccccc3)c(N)c2c1-c1ccc(OC)cc1,-15,-10,i,i,386,88*
O=C(NC1CCN(Cc2ccccc2)CC1)c1ccc(CS(=O)c2ccccc2Cl)o1 (centres undefined),/,/,/,/,/,102
SMILES,GPR7 antag,pCIP destab,CHT PAM,CHT block,T cell modulator,Pemphigus Ab inh
COc1ccc(N=CC2CCCCC2=O)c([N+](=O)[O-])c1 (centres undefined),/,/,/,/,/,109
CC(=O)Nc1ccc(C)c([N+](=O)[O-])c1,-5,-8,i,i,202,104
CCOc1ncccc1C(=O)Oc1ccc2c(c1)OCO2,-8,-2,i,i,340,99
COC(=O)c1ccc(C2C(Oc3ccccc3)C(=O)N2CCc2ccc(F)cc2)cc1 (centres undefined),-1,10,i,i,284,100
COc1ccc(S(=O)(=O)N2CCCCCC2)cc1NC(=O)CCNC(=O)c1ccc(Cl)cc1,/,/,/,/,/,98
Cc1ccc2cc(C#N)c(N3CCCN(C(=O)C4CCCO4)CC3)nc2c1C (centres undefined),-2,0,i,-6.1*,290,99
CSc1nc2ccc(NC(=O)NC(=O)c3c(F)cccc3F)cc2s1,19*,-12,i,i,126,/
COC(=O)c1c(NC(=O)COC(=O)c2ccc(Cl)nc2)sc(C)c1C,/,/,i,i,49*,97
COc1ccc(CSCC(=O)N/N=C/c2ccccc2O)cc1,-14,-2,i,i,353,53*
O=C(C[C@H]1C(=O)N(c2ccccc2)C[C@@H]1Cc1ccccc1)Nc1ccccc1,/,/,/,/,/,101
Cc1cccc(CS(=O)(=O)c2ncc(Cl)c(C(=O)NCc3ccc4c(c3)OCO4)n2)c1,10,6,i,i,334,/
N#CCCCSc1nnc(CSc2nc3ccccc3s2)n1-c1ccccc1,6,-14,i,i,139,127
C=CCNC(=S)Nc1sc2c(c1C(N)=O)CCCC2,-11,-4,i,i,47*,102
COc1ccc(C(=O)CSc2ncnc3nc[nH]c23)cc1,-11,12,i,i,66,88*
CCOc1cc(NC(=O)c2ccccn2)c(OCC)cc1NC(=O)c1cccc(C)c1,0,-10,i,i,336,74*
O=C(O)c1ccccc1C(=O)OCC1CCC(=NO)CC1 (centres undefined),/,/,/,/,/,109
CC(=O)Nc1ccc(NC(=O)CSc2nnnn2-c2ccc(F)cc2)cc1,12,-5,i,i,198,61*
CC1(C)Cc2nc3oc4c(=O)n(CC(=O)Nc5ccc(Cl)cc5)cnc4c3cc2CO1,-14,1,i,i,351,87*
CCCCNC(=O)CCc1c(C)nc2nc(-c3cc(OC)cc(OC)c3)nn2c1C,-5,4,i,i,485,-1.6*
CN(C)c1ccc(/C=N/NC(=O)c2ccc(CN3CCOCC3)cc2)cc1Br,-3,2,i,i,151,101
COc1ccc(Cl)cc1C(=O)C1CCCN(Cc2cnc(N3CCOCC3)s2)C1 (centres undefined),-1,-19,i,i,134,28*
Cc1ccc(Cn2cnc3c(nnn3Cc3ccc(Cl)cc3)c2=O)cc1,-6,-10,i,i,205,73*
